Activity calls are given as the source filed them. The rule behind the calls is not given here.
Legend:
[1] = target: Dual specificity calcium/calmodulin-dependent 3',5'-cyclic nucleotide phosphodiesterase 1B (Homo sapiens, UniProt Q01064); test: Inhibition of full length recombinant human PDE1B1 using 3',5'-[3H]cAMP as substrate after 30 mins by scintillation proximity assay
Summary of the method: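 Enzymes were human except PDE6A, which was bovine. Each was assayed with cAMP or cGMP substrate, as appropriate to the enzyme, at concentrations below 1/3 of Km. IC50 values are mean ± SEM from n = 3 or more.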

[2] = target: Dual specificity calcium/calmodulin-dependent 3',5'-cyclic nucleotide phosphodiesterase 1A (Homo sapiens, UniProt P54750); test: Inhibition of full length recombinant human PDE1A using 3',5'-[3H]cAMP as substrate after 30 mins by scintillation proximity assay
Sequence of Dual specificity calcium/calmodulin-dependent 3',5'-cyclic nucleotide phosphodiesterase 1A (P54750 whole entry): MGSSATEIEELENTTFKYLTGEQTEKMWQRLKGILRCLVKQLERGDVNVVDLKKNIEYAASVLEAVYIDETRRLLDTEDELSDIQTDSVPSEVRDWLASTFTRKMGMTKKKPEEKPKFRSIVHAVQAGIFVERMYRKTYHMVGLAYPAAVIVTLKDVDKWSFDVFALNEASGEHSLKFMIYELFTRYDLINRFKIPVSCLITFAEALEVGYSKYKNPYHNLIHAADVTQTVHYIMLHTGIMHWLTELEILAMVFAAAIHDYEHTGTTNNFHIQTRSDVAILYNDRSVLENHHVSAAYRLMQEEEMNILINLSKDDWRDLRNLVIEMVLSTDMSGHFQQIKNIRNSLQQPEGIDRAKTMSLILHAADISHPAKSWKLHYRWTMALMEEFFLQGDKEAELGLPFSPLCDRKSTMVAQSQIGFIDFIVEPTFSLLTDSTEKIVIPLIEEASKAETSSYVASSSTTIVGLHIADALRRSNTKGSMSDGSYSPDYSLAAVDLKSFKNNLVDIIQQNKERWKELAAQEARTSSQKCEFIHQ
Summary of the method: (§1)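 Human recombinant enzymes; substrate held below 1/3 of Km. IC50 reported as mean ± SEM of at least 3 determinations.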

[3] = target: T1, Dual specificity calcium/calmodulin-dependent 3',5'-cyclic nucleotide phosphodiesterase 1C (Homo sapiens, UniProt Q14123); test: Inhibition of full length recombinant human PDE1C using 3',5'-[3H]cAMP as substrate after 30 mins by scintillation proximity assay; summary of the method: as §1
T1 sequence (Q14123 whole entry): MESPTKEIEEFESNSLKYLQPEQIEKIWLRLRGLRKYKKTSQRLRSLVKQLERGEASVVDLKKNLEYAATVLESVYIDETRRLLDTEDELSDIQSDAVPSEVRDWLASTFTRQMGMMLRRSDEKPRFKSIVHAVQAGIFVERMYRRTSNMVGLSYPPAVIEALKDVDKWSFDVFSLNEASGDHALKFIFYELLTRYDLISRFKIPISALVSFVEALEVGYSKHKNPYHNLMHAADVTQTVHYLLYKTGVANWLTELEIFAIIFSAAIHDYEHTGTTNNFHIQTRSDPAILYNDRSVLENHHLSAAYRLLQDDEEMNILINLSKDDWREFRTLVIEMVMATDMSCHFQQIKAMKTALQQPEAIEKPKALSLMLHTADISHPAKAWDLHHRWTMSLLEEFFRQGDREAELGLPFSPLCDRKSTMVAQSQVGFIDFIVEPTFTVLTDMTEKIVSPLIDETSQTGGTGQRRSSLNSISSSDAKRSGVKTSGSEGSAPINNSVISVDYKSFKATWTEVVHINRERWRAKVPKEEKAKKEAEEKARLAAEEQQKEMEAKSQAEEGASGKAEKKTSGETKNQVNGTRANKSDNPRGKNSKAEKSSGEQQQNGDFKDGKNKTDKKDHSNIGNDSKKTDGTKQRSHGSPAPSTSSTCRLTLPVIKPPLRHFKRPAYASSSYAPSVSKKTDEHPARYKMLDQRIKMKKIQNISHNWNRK

[4] = system: HEK293; test: Inhibition of recombinant human PDE3 expressed in HEK293 cells using 3',5'-[3H]cAMP as substrate at 1 uM
Summary of the method: (§2)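 Recombinant enzymes were assayed for hydrolysis of cAMP or cGMP, with substrate at 0.1 µM. The inhibitor was tested at 1.0 µM.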

[5] = target: T2, cGMP-specific 3',5'-cyclic phosphodiesterase (Homo sapiens, UniProt O76074); test: Inhibition of recombinant human PDE5 expressed in HEK293 cells using 3',5'-[3H]cGMP as substrate at 1 uM
Summary of the method: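 Recombinant enzymes were tested at 1.0 µM inhibitor with cAMP or cGMP substrate at 0.1 µM. Read-out is hydrolytic activity relative to control.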

[6] = target: T1, Dual specificity calcium/calmodulin-dependent 3',5'-cyclic nucleotide phosphodiesterase 1C; test: Inhibition of recombinant C-terminal FLAG tagged human PDE1C expressed in HEK293 cells using 3',5'-[3H]cAMP as substrate
[7] = target: T3, cGMP-inhibited 3',5'-cyclic phosphodiesterase 3A (Homo sapiens, UniProt Q14432); test: Inhibition of recombinant human PDE3A expressed in HEK293 cells using 3',5'-[3H]cAMP as substrate; summary of the method: as §2
T3 sequence (Q14432 whole entry): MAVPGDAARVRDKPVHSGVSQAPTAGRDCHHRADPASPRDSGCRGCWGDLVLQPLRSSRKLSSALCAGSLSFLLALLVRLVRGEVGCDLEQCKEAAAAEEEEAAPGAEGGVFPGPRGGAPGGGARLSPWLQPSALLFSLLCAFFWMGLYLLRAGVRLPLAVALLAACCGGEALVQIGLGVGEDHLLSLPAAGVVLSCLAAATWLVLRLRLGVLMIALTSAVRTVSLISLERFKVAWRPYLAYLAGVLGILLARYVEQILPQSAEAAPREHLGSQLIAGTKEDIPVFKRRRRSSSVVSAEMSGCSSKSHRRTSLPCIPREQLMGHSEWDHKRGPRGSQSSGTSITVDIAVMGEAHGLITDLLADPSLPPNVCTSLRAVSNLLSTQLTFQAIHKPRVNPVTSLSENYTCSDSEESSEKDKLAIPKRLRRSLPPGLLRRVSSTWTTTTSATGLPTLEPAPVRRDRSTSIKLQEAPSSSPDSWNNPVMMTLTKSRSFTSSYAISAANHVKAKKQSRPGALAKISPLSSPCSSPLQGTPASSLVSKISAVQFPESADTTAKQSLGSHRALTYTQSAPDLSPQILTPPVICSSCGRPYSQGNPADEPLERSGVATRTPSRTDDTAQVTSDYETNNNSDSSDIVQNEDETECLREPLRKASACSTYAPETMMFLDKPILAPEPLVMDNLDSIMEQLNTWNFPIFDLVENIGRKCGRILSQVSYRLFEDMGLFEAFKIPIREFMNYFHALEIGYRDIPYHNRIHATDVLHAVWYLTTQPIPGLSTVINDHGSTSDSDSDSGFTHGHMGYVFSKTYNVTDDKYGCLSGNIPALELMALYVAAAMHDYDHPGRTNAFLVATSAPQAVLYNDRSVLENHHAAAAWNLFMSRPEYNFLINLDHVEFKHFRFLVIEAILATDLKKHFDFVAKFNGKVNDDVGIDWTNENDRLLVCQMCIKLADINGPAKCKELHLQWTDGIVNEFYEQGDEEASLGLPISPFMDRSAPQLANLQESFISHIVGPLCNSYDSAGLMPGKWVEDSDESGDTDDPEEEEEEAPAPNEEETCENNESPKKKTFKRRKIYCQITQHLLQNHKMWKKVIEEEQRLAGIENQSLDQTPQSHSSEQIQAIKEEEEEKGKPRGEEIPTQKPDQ

[8] = target: T1, Dual specificity calcium/calmodulin-dependent 3',5'-cyclic nucleotide phosphodiesterase 1C; test: Inhibition of recombinant C-terminal FLAG tagged human PDE1C expressed in HEK293 cells using 3',5'-[3H]cGMP as substrate
[9] = target: T3, cGMP-inhibited 3',5'-cyclic phosphodiesterase 3A; test: Inhibition of recombinant human PDE3A expressed in HEK293 cells using 3',5'-[3H]cGMP as substrate; summary of the method: as §2
[10] = target: T2, cGMP-specific 3',5'-cyclic phosphodiesterase; test: Inhibition of recombinant human PDE5A expressed in HEK293 cells using 3',5'-[3H]cGMP as substrate; summary of the method: as §2
[11] = target: T3, cGMP-inhibited 3',5'-cyclic phosphodiesterase 3A; test: Inhibition of PDE3A in soluble protein extracts of human myocardium using 3',5'-[3H]cGMP as substrate at 1 uM relative to control
[12] = target: T2, cGMP-specific 3',5'-cyclic phosphodiesterase; test: Inhibition of PDE5A in soluble protein extracts of human myocardium using 3',5'-[3H]cGMP as substrate at 1 uM relative to control
[13] = target: T3, cGMP-inhibited 3',5'-cyclic phosphodiesterase 3A; test: Inhibition of PDE3A in soluble protein extracts of human myocardium using 3',5'-[3H]cAMP as substrate at 1 uM relative to control
[14] = target: T2, cGMP-specific 3',5'-cyclic phosphodiesterase; test: Inhibition of PDE5A in soluble protein extracts of human myocardium using 3',5'-[3H]cAMP as substrate at 1 uM relative to control
[15] = target: T3, cGMP-inhibited 3',5'-cyclic phosphodiesterase 3A; test: Inhibition of PDE3A in soluble protein extracts of human myocardium assessed as Ca2+/calmodulin stimulated substrate hydrolysis using 3',5'-[3H]cGMP as substrate relative to control; details: concentration not given here
Summary of the method: (§3)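 Soluble protein extracts from human left ventricle, test agent 1.0 µM, [3H]cAMP or [3H]cGMP substrate at 0.1 µM. Total activity was measured with CaCl2 plus exogenous calmodulin, and a parallel reaction was run with the Ca2+ chelator EGTA. Ca2+/calmodulin-dependent activity is total minus the EGTA activity; inhibition is given relative to control.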

[16] = target: T2, cGMP-specific 3',5'-cyclic phosphodiesterase; test: Inhibition of PDE5A in soluble protein extracts of human myocardium assessed as Ca2+/calmodulin stimulated substrate hydrolysis using 3',5'-[3H]cGMP as substrate relative to control; details: concentration not given here; summary of the method: as §3
[17] = target: T3, cGMP-inhibited 3',5'-cyclic phosphodiesterase 3A; test: Inhibition of PDE3A in soluble protein extracts of human myocardium assessed as Ca2+/calmodulin stimulated substrate hydrolysis using 3',5'-[3H]cAMP as substrate relative to control; details: concentration not given here; summary of the method: as §3
[18] = target: T2, cGMP-specific 3',5'-cyclic phosphodiesterase; test: Inhibition of PDE5A in soluble protein extracts of human myocardium assessed as Ca2+/calmodulin stimulated substrate hydrolysis using 3',5'-[3H]cAMP as substrate relative to control; details: concentration not given here; summary of the method: as §3

Sequence of Dual specificity calcium/calmodulin-dependent 3',5'-cyclic nucleotide phosphodiesterase 1B (Q01064 whole entry): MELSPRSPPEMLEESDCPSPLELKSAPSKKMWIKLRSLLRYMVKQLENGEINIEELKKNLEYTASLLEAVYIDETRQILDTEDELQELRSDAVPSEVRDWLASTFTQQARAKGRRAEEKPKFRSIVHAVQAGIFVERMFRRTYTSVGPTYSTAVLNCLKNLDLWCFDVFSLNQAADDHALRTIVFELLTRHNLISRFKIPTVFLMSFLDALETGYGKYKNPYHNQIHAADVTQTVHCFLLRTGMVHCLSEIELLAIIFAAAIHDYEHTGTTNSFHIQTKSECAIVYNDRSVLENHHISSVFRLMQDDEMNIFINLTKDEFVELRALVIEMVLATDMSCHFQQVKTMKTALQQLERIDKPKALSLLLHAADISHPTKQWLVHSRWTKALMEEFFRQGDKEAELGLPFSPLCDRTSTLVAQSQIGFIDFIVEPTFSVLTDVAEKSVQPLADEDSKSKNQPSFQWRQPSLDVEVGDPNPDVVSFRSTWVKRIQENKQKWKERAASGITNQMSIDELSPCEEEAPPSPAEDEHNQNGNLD

With `COc1cc2c(NC(C)Cc3cc(C)n[nH]3)ncnc2c(OC)c1OC` (racemic) the IC50 [1] was 27 nM.

With `COc1cc2ncnc(NC(C)Cc3cc(C)n[nH]3)c2cc1OC` (racemic) the IC50 [1] was 52 nM.

For `COc1ccc2c(NC(C)Cc3cc(C)[nH]n3)ncnc2c1OC` (racemic), the IC50 [2] was 118 nM, the IC50 [1] was 21 nM and the IC50 [3] was 83 nM. For the same compound, the inhibition [4] was “Active”, the inhibition [5] was “Active” and the IC50 [6] was 56 nM. For the same compound, the IC50 [7] was 101000 nM, the IC50 [8] was 110 nM and the IC50 [9] was 369000 nM. The IC50 [10] was 30300 nM, the inhibition [11] was 80% and the inhibition [12] was 80%. For the same compound, the inhibition [13] was 76%, the inhibition [14] was 76% and the inhibition [15] was 90%. For the same compound, the inhibition [16] was 90%, the inhibition [17] was 90% and the inhibition [18] was 90%.

Work on `COc1ccc2c(N[C@H](C)Cc3cc(C)[nH]n3)ncnc2c1OC` yielded an IC50 [2] of 777 nM, an IC50 [1] of 596 nM and an IC50 [3] of 579 nM.

`COc1ccc2c([C@H]3CCc4ccc(Cl)cc43)ncnc2c1OC` gave an IC50 [1] of 4.5 nM.

For `CCC(CC)Nc1ncnc2c(OC)c(OC)c(OC)cc12`, the IC50 [1] was 35 nM.

From ChEMBL document CHEMBL4118152, “Discovery of Potent and Selective Periphery-Restricted Quinazoline Inhibitors of the Cyclic Nucleotide Phosphodiesterase PDE1” (J Med Chem, 2018)
